Shown are actives, neighbours in structure and some others; about 1.4% of the full set was active somewhere.
Efflux pump inh: antifungal efflux pump inhibition, Nile Red retention; inhibition, % at 10 µM; S. cerevisiae Candida pump triplex; 330,000 compounds, 0.44% hits; AID 485275;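 active = plate passing quality check with inhibition over a set limit, or well fluorescence over plate mean plus 4 SD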;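 also: Nile Red retained in pooled yeast measured as flow cytometry median fluorescence; 0% = buffer negative control and 100% = Enniatin B positive control; higher means more Nile Red kept so more efflux inhibition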
Yeast superoxide: yeast age-related superoxide inhibition as caloric restriction mimetic | S. cerevisiae aged cells, superoxide DHE fluorescence; hits give low values | superoxide response (% of plate mean), % at 10 µM | 330,000 compounds, 0.18% hits;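 active = superoxide response under a set limit, about three screen SD below normal, cut at about 65% in these data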;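 also: yeast aged for seven days with compound at 30 °C before DHE staining; 100% = average MFI of all compound-treated wells on the plate with controls excluded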
HDAC3 inh: inhibitors of human histone deacetylase 3 | AID 2718 | recombinant HDAC3, fluorogenic peptide/trypsin coupled, fluorescence | inhibition, % at 8.3 µM | 320,000 compounds, 0.15% hits | O15379; in the data active = inhibition above about 26%, passing the limit was not always enough
Tb MetRS inh: blocks T. brucei methionyl-tRNA synthetase activity. purified T. brucei MetRS, ATP depletion, Kinase-Glo luminescence. inhibition, % at 11.9 µM. 360,000 compounds, 0.4% hits. AID 624268;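 active = inhibition above a per-plate cutoff of the control wells' mean inhibition plus 3 SD, cut at about 5.5% in these data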;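 also: 0% = DMSO wells median and 100% = median of wells with control inhibitor compound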
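Test system: purified T. brucei MetRS enzyme. Also added: ATP, methionine and E. coli bulk tRNA substrates. Compound: 11.9 µM single point. Schedule: 15 min enzyme-compound preincubation, 2 h reaction, 10 min detection, 25 °C. Signal: luciferase luminescence of residual ATP, Kinase-Glo. Evaluation: percent inhibition versus plate control medians. Controls: DMSO wells, low control.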
IDE act: IDE (human) activation, cell-based. AID 493087. 340,000 compounds, 0.073% hits. HEK cells, FAbeta-B cleavage, fluorescence polarization; 0% vehicle, 100% cell-free pure enzyme wells. activation, % at 5.96 µM. P14735;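 active = activation above the mean of all tested compounds plus 3 SD, set per screening campaign, cut at about 17% in these data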
Target sequence (P14735 whole entry, looked up): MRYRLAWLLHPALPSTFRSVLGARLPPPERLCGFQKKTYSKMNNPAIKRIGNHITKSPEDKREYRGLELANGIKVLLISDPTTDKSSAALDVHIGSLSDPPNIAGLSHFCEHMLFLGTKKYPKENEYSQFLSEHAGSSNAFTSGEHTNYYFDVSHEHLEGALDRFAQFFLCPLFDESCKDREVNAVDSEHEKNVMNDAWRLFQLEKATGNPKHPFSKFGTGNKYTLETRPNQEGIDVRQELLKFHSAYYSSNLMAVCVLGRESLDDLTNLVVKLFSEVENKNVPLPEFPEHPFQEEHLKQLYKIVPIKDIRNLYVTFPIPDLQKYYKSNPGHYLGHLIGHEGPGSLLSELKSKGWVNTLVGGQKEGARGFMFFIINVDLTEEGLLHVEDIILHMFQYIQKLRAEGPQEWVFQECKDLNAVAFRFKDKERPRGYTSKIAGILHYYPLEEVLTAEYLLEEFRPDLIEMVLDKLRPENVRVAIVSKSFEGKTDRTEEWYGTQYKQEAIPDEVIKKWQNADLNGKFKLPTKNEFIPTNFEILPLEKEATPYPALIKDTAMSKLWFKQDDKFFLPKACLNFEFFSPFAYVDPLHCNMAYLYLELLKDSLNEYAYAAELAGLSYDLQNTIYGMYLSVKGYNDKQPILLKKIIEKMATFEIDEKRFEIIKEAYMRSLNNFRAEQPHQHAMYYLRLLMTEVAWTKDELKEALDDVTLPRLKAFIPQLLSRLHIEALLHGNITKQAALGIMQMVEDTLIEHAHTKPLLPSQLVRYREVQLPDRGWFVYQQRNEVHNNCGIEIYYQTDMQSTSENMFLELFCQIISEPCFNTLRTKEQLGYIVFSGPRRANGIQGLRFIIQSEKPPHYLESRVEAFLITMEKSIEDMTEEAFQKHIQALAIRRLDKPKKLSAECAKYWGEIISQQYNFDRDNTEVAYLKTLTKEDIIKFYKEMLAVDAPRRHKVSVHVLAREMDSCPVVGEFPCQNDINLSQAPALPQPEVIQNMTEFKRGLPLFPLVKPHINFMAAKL
IDE cell inh: cellular human IDE inhibition | P14735 | HEK cells, FAbetaB cleavage, fluorescence polarization | inhibition, % at 5.59 µM | 320,000 compounds, 0.41% hits;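 active = percent inhibition above the average of all tested compounds plus 3 SD, set per screening campaign, cut at about 16% in these data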;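 also: IDE supplied by intact live HEK cells; FP after avidin binding of uncleaved biotin substrate so inhibition keeps polarization high; 0% = DMSO wells and 100% = 60 µM reference IDE inhibitor Ii1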
Yeast cmpd fluor: flagged as fluorescent in efflux inhibitor counter-screen | S. cerevisiae AD/pABC3, compound fluorescence, flow cytometry | fluorescence ratio to DMSO, % at 10 µM | shares compounds with Efflux pump inh | 1,700 compounds, 4% hits;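 active = fluorescence ratio to DMSO above its plate's cutoff, the plate mean ratio plus 5 SD, cut at about 210% in these data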;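 also: unstained yeast with no Nile Red so the signal is compound autofluorescence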
CaMdr1 efflux inh: blocks the Candida albicans Mdr1 efflux pump in yeast. shares compounds with Efflux pump inh. S. cerevisiae AD/CaMDR1, Nile Red efflux, flow cytometry. inhibition, % at 10 µM. 1,700 compounds, 1% hits; in the data active = inhibition above about 26%;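 also: 0% = DMSO vehicle and 100% = reference inhibitor; higher means more Nile Red retained so more efflux inhibition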
Cdr2 pump inh: blocks the Candida albicans Cdr2 efflux pump in yeast | AID 588520 | Nile Red retention ratio vs DMSO, % at 10 µM | S. cerevisiae AD/CaCDR2, Nile Red retention, flow cytometry | shares compounds with Efflux pump inh | 1,700 compounds, 4% hits; in the data active = Nile Red retention ratio vs DMSO above about 190%;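 also: higher ratio means more blocking of Cdr2 efflux of the dye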
Cdr1 pump inh: inhibitors of Candida albicans Cdr1 efflux pump; S. cerevisiae AD/CaCDR1, Nile Red efflux, flow cytometry; AID 588522; inhibition, % at 10 µM; 1,700 compounds, 1% hits; shares compounds with Efflux pump inh;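 active = inhibition above the screen-wide mean plus twice its standard deviation, cut at about 32% in these data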
* = called active by the depositor; · = not tested or not shown; + = active, no number.

SMILES	Efflux pump inh	Yeast superoxide	HDAC3 inh	Tb MetRS inh	IDE act	IDE cell inh	Yeast cmpd fluor	CaMdr1 efflux inh	Cdr2 pump inh	Cdr1 pump inh
CCN(C(=O)COC(=O)c1cc(S(=O)(=O)N2CCOCC2)c(Cl)cc1Cl)C1CCS(=O)(=O)C1 (stereo unspecified)	0.9*	94.5	1.9	-1.6	·	2.9	107.8	0.0	87.3	-0.1
Cc1ccc(-n2nc(C)c(NC(=O)CCl)c2C)cc1	10.2*	108.2	-0.9	2.0	-0.3	3.4	98.6	-0.1	103.6	2.2
COc1cc(C(=O)NC(=S)Nc2ccc3c(c2)C(=O)N(C)C3=O)cc(OC)c1OC	12.4*	102.9	5.8	-0.3	1.4	3.1	107.8	-0.1	106.0	0.1
COc1cc2cc(CN(CCc3ccccc3C)C(=S)NCCCN(C)C)c(=O)[nH]c2cc1OC	8.9*	95.0	-3.4	-0.3	-1.5	0.1	104.7	-0.1	97.5	-0.3
CC(C)(C)NC(=O)c1nc2nc(-c3ccccc3)cc(C(F)(F)F)n2n1	8.2*	90.0	-29.7	0.3	2.0	0.0	103.0	0.0	97.7	-0.1
O=C(Cc1ccc(Cl)cc1)c1c[nH]c(C(=O)NCCCn2ccnc2)c1	0.6*	80.5	-1.6	0.4	-0.6	-4.1	98.6	-0.3	84.5	-0.3
Cc1nn(C)c(C)c1/C=N/NC(=O)CCn1cc([N+](=O)[O-])cn1	13.8*	88.4	-7.3	1.0	1.0	-0.6	93.4	-0.2	95.6	-0.1
COC(=O)[C@]1(C)CCC[C@@]2(C)C3CC[C@@]4(C)C[C@]3(CCC21)CC4=NO (stereo partly specified)	0.1	111.0	7.5	-0.1	3.6	1.6	·	·	·	·
O=C1C(Cc2ccccc2)Nc2ncnc(N3CCOCC3)c2N1Cc1ccc(Cl)cc1 (stereo unspecified)	0.0	103.1	-2.5	-0.3	5.2	5.4	·	·	·	·
C[C@H]1CCC(=O)N([C@H](CSc2ccc(Br)cc2)Cc2ccccc2)CC1	-0.3	99.0	-5.6	-0.3	-3.1	-2.9	·	·	·	·
O=C(CN1C(=O)CCSc2ccccc21)Nc1ccc(F)cc1	0.0	88.0	1.2	0.0	-3.3	-2.5	99.0	-0.1	98.5	-0.1
COc1ccc(CNC(=O)C(=O)NCC2OCCN2S(=O)(=O)c2ccc(OC)c(OC)c2)cc1 (stereo unspecified)	0.0	100.7	-2.7	0.0	4.2	-2.3	101.4	0.0	93.5	0.1
CN(C)CCCNc1ncnc2scc(-c3ccccc3)c12	-0.1	89.9	7.8	0.0	0.8	-1.8	·	·	·	·
CC1(C2CC2)NC(=O)N(CC(=O)Nc2ccc(OC(F)F)cc2)C1=O (stereo unspecified)	·	·	·	-0.1	·	·	·	·	·	·
COC(=O)[C@H](CCSC)NC(=O)NCc1ccccn1	0.8*	108.2	-0.8	-0.8	1.3	2.6	104.6	0.1	112.2	-0.1
CCN1CCN(C(=O)c2cc(COc3ccc(F)cc3F)on2)[C@@H](C)C1=O	0.0	105.8	-3.3	0.9	0.6	-0.1	·	·	·	·
Cc1ccc(-c2c[n+](Cc3cccc(Cl)c3)c3n2CCC3)cc1	0.1	106.1	-6.4	-0.7	-2.2	1.5	107.2	-0.1	107.2	0.0
CCCCCCCCCCOC(=O)C[N+](C)(C)C/C=C(/C)Cl	0.6	129.6	-1.3	-0.4	3.4	2.4	·	·	·	·
Cc1ccnc(SC2CC(=O)N(c3ccc(Br)cc3)C2=O)n1 (stereo unspecified)	1.1*	102.6	1.0	-0.5	-5.2	·	83.3	0.0	82.7	-0.1
COc1ccc(CCNC(=O)C2CCN(S(=O)(=O)N3CCC4(CC3)OCCO4)CC2)cc1OC	1.3*	79.2	-2.4	-0.5	3.9	-4.7	103.1	0.0	105.1	0.0
Cc1ccc(CCNC(=O)CCNS(=O)(=O)c2ccc3c(c2)c(=O)n(C)c(=O)n3C)cc1	9.0*	92.5	-4.0	-0.1	0.3	7.4	99.8	-0.1	89.3	-0.1
Cc1ccc(CN2C(=O)C(Cc3ccccc3)Nc3ncnc(N4CCCCC4)c32)cc1 (stereo unspecified)	0.3	109.5	0.2	-0.1	4.6	-0.2	·	·	·	·
O=c1cc(CSc2nc3ccccc3c(=O)[nH]2)c2ccc(O)cc2o1	·	·	·	3.4	3.3	·	·	·	·	·
